PubChem BioAssay
Activity calls are given as the source filed them.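 How the source made its calls: active means duplicate-averaged activation above buffer control mean plus 5 SD of those controls; inactive means the rest.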

test: thallium flux activation in parental CHO cells, counter-screen for KCNQ1 potentiator project (AID 493006); conditions: parental CHO-K1 cells, FluxOR thallium flux, at 10 µM; hits give high values;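 on activation: fluorescence ratio of max minus min over baseline after K+ and Tl+ depolarization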
Procedure, shortened: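 Assay system: parental CHO-K1 cells lacking KCNQ1, loaded with FluxOR thallium dye; timing: dye 90 min RT, compound 20 min RT; signal: kinetic thallium-flux fluorescence; repeats: duplicate wells per compound, percent values averaged; benchmarks: buffer and R-L3 controls; reagent: Potassium/thallium depolarization pulse; read-out: fluorescence change ratio scaled 0% buffer, 100% R-L3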

Row | Structure (SMILES) | activation | outcome
1 | O=C1NC(=S)SC1=C1CCCC1 | 142% (active) | 
2 | COc1ccc(C(=O)N2CCC(n3nccc3NC(=O)C3CCOC3)CC2)cc1 (stereo not given) |  | inactive
3 | COc1cc(CNCc2ccccn2)ccc1OCc1c(Cl)cccc1Cl |  | inactive
4 | CCOc1ccc(/C=C2/SC(=O)NC2=S)cc1 | 425% (active) | 
5 | CC(Sc1n[nH]c(N)n1)C(=O)NC1CCCCC1C (stereo not given) | 152% (active) | 
6 | COC(=O)c1ccc(/C=C/c2ccc3cccc(OC)c3n2)cc1 |  | inactive
7 | CCc1ccc(CNC(=O)CCn2nc(C)c3c(C)n(-c4ccccc4)nc3c2=O)cc1 |  | inactive
8 | Cc1nn(C)c(C(=O)NC(=S)Nc2ccccc2Br)c1Cl | 232% (active) | 
9 | COC(=O)c1cn(NC(=O)Cc2ccc(Cl)c(Cl)c2)c(=O)c2ccccc12 |  | inactive
10 | COc1ccccc1C(=O)Nc1ccnn1C1CCN(CCCC2CCCC2)CC1 |  | inactive
11 | CCOc1ccc(C(=O)NC(=S)N(Cc2ccccc2)Cc2ccccc2)cc1 | 395% (active) | 
12 | COc1ccc2oc(C(=O)OCC(=O)N3CC(C)OC(C)C3)c(C)c2c1 (stereo not given) |  | inactive
13 | Cc1nn(-c2ccccc2)c(Cl)c1/C=C1\SC(=S)NC1=O | 614% (active) | 
14 | CCOc1ccc(CN(CCC#N)C(=S)NC(=O)c2ccccc2)cc1 | 149% (active) | 
15 | O=C(NC(=S)Nc1ccccc1)c1ccc(Br)o1 |  | inactive
16 | CC(C)C1Cc2c(sc3[nH]c(=S)n(Cc4ccccc4)c(=O)c23)CO1 (stereo not given) | 404% (active) | 
17 | CCc1ccc(-c2c(C)sc(NC(C)=O)c2C(N)=O)cc1 |  | inactive
18 | COc1ccc(C)cc1NC(=O)C(=O)NNC(=O)COc1ccc(Cl)cc1 | 166% (active) | 
19 | CN(C)CCCNc1nc2sc3c(c2c(=O)n1CCc1ccccc1)CCCCC3 |  | inactive
20 | COc1cc2c(cc1OC)CN(C(=O)CNC(=O)c1ccc(OC(F)F)cc1)CC2 |  | inactive

Row | Structure (SMILES) | activation | outcome
21 | O=C(NCc1ccccc1)C(=O)NCC1CCCN1S(=O)(=O)c1cccs1 (stereo not given) |  | inactive
22 | CCc1nccn1S(=O)(=O)c1ccc2ccc(C)cc2c1 |  | inactive
23 | Cc1cccc(N=Cc2cc(Br)cc(Cl)c2O)c1 | 188% (active) | 
24 | CC(=O)c1ccc(N2CCN(C(=O)c3ccc(NC(=O)C4CCCO4)cc3)CC2)cc1 (stereo not given) |  | inactive
25 | CCc1ccc(C2c3[nH]c4ccccc4c3CCN2C(=O)CNC(N)=O)cc1 (stereo not given) |  | inactive
26 | CC(C)(C)n1nnnc1C(c1cc2cc3c(cc2[nH]c1=O)OCCO3)N1CCSCC1 (stereo not given) |  | inactive
27 | COc1ccc(/C=C2\SC(=O)NC2=S)cc1OC | 154% (active) | 
28 | CN(CC(=O)Nc1ccc(F)c(F)c1F)C(=O)CC1OC(=O)c2ccccc21 (stereo not given) |  | inactive
29 | Cc1ccc(C(=O)CC(=O)c2cc(Cl)ccc2O)cc1 | 150% (active) | 
30 | Cc1ccc(C2C(/C=C3/SC(=S)NC3=O)=C(c3cccs3)Oc3ccccc32)cc1 (stereo not given) | 142% (active) | 
31 | CC1CC(C)CN(Cc2nc(N)nc(Nc3ccc4ccccc4c3)n2)C1 (stereo not given) | 170% (active) | 
32 | CC1Cc2cc(/C=C3/SC(=S)NC3=O)ccc2O1 (stereo not given) |  | inactive
33 | CC(=O)Nc1ccc(/C=N/N2C(=O)NC(C)(c3ccc(OC(F)F)cc3)C2=O)cc1 (stereo not given) | 219% (active) | 
34 | O=c1c2cc(Cl)ccc2nc(-c2ccc([N+](=O)[O-])cc2)n1O | 445% (active) | 
35 | COc1cc(OC)cc(C(=O)Nc2nnc(SCC(=O)NCc3ccco3)s2)c1 | 150% (active) | 
36 | CCC(Oc1ccc(Cl)cc1)C(=O)N1CC(=O)Nc2ccccc21 (stereo not given) |  | inactive
37 | COc1ccccc1CNC(=O)COC(=O)c1nccnc1N |  | inactive
38 | O=C(CCOc1ccccc1)Nc1ccnn1C1CCN(Cc2ccc(CO)o2)CC1 |  | inactive
39 | Cc1ccc2cc(CN(C(=O)c3ccco3)c3ccccc3C)c(=O)[nH]c2c1 |  | inactive
40 | CCC1CCC2(CC1)NNC(=S)NN2 |  | inactive
